12 molecules from ChEMBL document CHEMBL4020701, “A strategy for dual inhibition of the proteasome and fatty acid synthase with belactosin C-orlistat hybrids” (Bioorg Med Chem, 2017) can be followed below.

As usually defined, the IC50 is the concentration needed to halve the response being measured.

In series [1] the target is T1, Fatty acid synthase (Homo sapiens, UniProt P49327). Nature of the series: Inhibition of human FAS thioster domain preincubated for 30 mins followed by 4-methylumbelliferyl heptanoate substrate addition measured every 5 mins for 60 mins by fluorescence assay.
Target sequence in this assay (P49327 whole entry, the tested form may be a part): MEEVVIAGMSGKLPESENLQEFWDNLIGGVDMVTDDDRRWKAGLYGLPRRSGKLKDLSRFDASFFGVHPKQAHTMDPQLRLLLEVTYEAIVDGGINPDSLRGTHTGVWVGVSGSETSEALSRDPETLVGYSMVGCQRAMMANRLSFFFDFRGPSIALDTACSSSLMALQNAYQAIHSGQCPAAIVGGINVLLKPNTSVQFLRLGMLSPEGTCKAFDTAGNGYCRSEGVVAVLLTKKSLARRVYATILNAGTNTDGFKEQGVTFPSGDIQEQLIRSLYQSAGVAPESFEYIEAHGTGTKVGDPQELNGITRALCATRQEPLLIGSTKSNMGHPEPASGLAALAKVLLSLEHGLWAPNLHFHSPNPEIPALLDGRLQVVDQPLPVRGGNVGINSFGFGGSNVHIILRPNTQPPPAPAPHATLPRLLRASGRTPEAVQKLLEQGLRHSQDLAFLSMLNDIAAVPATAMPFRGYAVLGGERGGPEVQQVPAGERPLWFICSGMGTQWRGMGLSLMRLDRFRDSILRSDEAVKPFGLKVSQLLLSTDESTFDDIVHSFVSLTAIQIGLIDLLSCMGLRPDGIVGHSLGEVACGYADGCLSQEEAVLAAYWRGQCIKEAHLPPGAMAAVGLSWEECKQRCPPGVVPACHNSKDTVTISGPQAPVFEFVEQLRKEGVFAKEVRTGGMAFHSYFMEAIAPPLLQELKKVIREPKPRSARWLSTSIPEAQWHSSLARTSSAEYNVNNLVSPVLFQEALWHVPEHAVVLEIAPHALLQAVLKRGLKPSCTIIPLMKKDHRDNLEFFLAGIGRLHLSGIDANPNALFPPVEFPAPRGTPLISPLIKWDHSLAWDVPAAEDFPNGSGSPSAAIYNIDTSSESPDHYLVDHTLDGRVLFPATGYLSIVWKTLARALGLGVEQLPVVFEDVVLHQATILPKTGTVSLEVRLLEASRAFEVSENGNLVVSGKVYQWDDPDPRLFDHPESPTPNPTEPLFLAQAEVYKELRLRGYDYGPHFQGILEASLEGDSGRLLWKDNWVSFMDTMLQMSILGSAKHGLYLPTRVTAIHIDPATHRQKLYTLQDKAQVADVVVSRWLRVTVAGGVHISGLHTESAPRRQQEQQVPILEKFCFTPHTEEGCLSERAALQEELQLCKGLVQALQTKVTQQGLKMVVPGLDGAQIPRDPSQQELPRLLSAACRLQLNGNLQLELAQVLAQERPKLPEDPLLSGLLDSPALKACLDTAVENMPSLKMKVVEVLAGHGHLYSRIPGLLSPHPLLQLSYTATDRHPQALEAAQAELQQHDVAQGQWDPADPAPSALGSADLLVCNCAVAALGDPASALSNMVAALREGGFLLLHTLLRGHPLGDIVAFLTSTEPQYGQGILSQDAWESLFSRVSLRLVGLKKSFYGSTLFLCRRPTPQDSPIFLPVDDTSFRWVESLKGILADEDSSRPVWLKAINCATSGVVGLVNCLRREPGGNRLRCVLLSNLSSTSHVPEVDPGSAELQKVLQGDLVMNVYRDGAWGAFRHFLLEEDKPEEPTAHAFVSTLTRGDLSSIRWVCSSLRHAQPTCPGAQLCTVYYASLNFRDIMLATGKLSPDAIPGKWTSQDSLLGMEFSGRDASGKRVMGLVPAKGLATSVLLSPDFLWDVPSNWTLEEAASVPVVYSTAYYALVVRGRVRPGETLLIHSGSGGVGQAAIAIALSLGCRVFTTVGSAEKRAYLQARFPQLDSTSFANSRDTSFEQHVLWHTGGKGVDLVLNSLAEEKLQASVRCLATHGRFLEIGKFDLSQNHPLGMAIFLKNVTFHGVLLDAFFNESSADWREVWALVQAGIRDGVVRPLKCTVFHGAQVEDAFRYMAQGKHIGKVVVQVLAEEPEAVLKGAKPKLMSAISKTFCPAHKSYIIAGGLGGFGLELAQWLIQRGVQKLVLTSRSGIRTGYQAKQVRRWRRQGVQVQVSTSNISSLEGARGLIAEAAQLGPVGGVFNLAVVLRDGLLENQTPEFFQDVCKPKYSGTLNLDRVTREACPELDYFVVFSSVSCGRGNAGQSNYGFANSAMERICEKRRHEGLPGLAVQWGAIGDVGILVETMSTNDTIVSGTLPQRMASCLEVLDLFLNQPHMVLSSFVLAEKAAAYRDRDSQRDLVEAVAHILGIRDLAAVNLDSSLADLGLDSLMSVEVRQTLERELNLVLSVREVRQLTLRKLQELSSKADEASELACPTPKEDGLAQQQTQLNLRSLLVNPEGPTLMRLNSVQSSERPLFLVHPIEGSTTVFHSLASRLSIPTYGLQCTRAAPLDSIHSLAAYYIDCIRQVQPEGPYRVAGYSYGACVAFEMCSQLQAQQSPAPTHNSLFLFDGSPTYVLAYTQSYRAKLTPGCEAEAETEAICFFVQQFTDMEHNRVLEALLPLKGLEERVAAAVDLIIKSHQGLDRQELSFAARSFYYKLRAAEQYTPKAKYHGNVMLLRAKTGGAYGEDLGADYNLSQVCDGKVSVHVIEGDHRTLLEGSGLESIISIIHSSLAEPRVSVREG
The target of series [2] is T2, Proteasome Macropain subunit MB1 (Homo sapiens, UniProt P28074).
T2 sequence (P28074 whole entry): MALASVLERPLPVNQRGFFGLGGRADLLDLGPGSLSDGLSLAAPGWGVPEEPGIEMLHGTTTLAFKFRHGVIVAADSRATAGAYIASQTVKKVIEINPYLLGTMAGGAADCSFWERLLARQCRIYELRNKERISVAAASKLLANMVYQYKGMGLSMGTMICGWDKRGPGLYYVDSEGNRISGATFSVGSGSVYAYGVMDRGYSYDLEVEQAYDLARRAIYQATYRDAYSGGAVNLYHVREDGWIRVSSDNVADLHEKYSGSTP
Nature of the series: Inhibition of chymotrypsin-like activity of 20S proteasome in human red blood cells pretreated for 20 mins followed by Suc-Leu-Leu-Val-Tyr-AMC substrate addition by fluorescence assay. Type of series: cell-based. Put shortly: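 20S proteasome (50 ng) from human erythrocytes, preincubated 20 min at 37 °C in 20 mM Tris pH 7.5 with inhibitor series. AMC substrate then added: 10 µM Suc-LLVY for chymotrypsin-like, 20 µM Boc-LRR for trypsin-like, 20 µM Z-LLE for caspase-like. Hydrolysis followed at 360/460 nm for 600 s; the linear rate was fitted to a four-parameter curve for IC50. Triplicate.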

Series [3] deals with T1, Fatty acid synthase. The series is described as follows: Inhibition of FAS thioster domain (unknown origin). The gist of the method: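 Human FAS-TE (500 nM) in 100 mM Tris-HCl, 50 mM NaCl, pH 7.4, preincubated 30 min at 37 °C with compound (0.32–100 µM and/or 0.08–10 µM final, DMSO). Reaction started with 4-methylumbelliferyl heptanoate. Fluorescence (350/450 nm) read every 5 min for 60 min, substrate-only background. IC50 by four-parameter fit; triplicate.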
Target sequence in this assay (P49327 whole entry, the tested form may be a part): as the sequence (P49327 whole entry, the tested form may be a part) above

A short description of series [4]: Half life in DMEM medium at 5 uM in presence of 5% FBS by HPLC method. Type of series: physicochemical. As to conditions: cattle. Put shortly: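 Compound at 5 µM final in DMEM with 5% FBS at 37 °C, 5% CO2. Aliquots quenched with pH 2.0 phosphate buffer plus acetonitrile and vortexed to precipitate serum protein. Clear supernatant analysed by C18 HPLC as % β-lactone remaining versus initial. Triplicate.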

A short description of series [5]: Half life in DMEM medium at 5 uM in absence of 5% FBS by HPLC method. The series is classed as physicochemical. Put shortly:
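Compound diluted from DMSO stock to 5 µM final in DMEM (pH 7.5) and held at 37 °C under 5% CO2. Aliquots taken at intervals and quenched with pH 2.0 phosphate buffer. Remaining β-lactone quantified by C18 HPLC integration against initial compound. Run in triplicate.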

Series [6] deals with T1, Fatty acid synthase. The series is described as follows: Competitive inhibition of human FAS thioster domain in MCF cells preincubated for 30 mins followed by TAMRA-N3 labelled (S)-4-ethynylbenzyl 2-((S)-2-(benzyloxycarbonylamino)-6-((2R,3S)-3-hexyl-4-oxooxetane-2-carboxamido)hexanamido)propanoate probe addition after 30 mins […]. Type of series: cell-based. The gist of the method: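 MCF-7 cells at 80–90% confluency in serum-free medium, pre-incubated 30 min at 37 °C with competitor (10 → 100 µM, 1–10-fold excess over probe; DMSO ≤0.1%). Alkyne probe then added at 10 µM final for 30 min. Cells lysed in NP-40/deoxycholate, protein normalized by BCA, clicked to TAMRA-N3 (CuSO4/TCEP/TBTA, 1–1.5 h RT), resolved by SDS-PAGE, read by in-gel fluorescence.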
Target sequence in this assay (P49327 whole entry, looked up, the tested form may be a part): as the sequence (P49327 whole entry, the tested form may be a part) above

Series [7] concerns HeLa. The series is described as follows: Cytotoxicity against human HeLa cells assessed as reduction in cell viability after 24 hrs by MTT assay. Type of series: functional, cell-based. Put shortly: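 HeLa cells grown in DMEM with 10% FBS were seeded at 5000/well and left overnight. MTT was then added for 4 h, the formazan dissolved in DMSO and A570 read. IC50 came from dose-response curves; mean ± SEM of three independent experiments.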
(Tetrazolium assays rely on reduction of a dye to a coloured formazan, in cell work by metabolically active cells.)

For the molecule `CCCCCC[C@@]1(C)C(=O)O[C@H]1C(=O)NCCCC[C@H](NC(=O)[C@H](C)NC(=O)OCc1ccccc1)C(=O)OCc1ccccc1`, in series [1], the IC50 came to 1190 nM.
For `C#Cc1ccc(COC(=O)[C@H](C)NC(=O)[C@H](CCCCNC(=O)[C@@H]2OC(=O)[C@H]2CCCCCC)NC(=O)OCc2ccccc2)cc1`, the IC50 came to 260 nM in series [2] and 3980 nM in series [1].
`CCC[C@@H]1C(=O)O[C@H]1C(=O)NCCC[C@H](NC(=O)[C@H](C)NC(=O)OCc1ccccc1)C(=O)OCc1ccccc1` gave an IC50 in series [3] of 160 to 4000 nM.
Still for that read-out and setting: the figure for `CC(C)C[C@@H]1C(=O)O[C@H]1C(=O)NCCC[C@H](NC(=O)[C@H](C)NC(=O)OCc1ccccc1)C(=O)OCc1ccccc1` is 160 to 4000 nM.
Regarding `CCCCCC[C@]1(C)C(=O)O[C@H]1C(=O)NCCCC[C@H](NC(=O)[C@H](C)NC(=O)OCc1ccccc1)C(=O)OCc1ccccc1`, the t1/2 came out at 120 min in series [4] and 70 min in series [5]. This molecule also gave an IC50 in series [1] of 2610 nM.
Consider `CCCCCCCCCCC[C@@H](C[C@@H]1OC(=O)[C@H]1CCCCCC)OC(=O)[C@H](CC(C)C)NC=O` [ORLISTAT], for which the IC50 in series [2] was more than 100000 nM.
With `CCCCCC[C@@H]1C(=O)O[C@H]1C(=O)NCCCC[C@H](NC(=O)OCc1ccccc1)C(=O)N[C@@H](C)C(=O)OCc1ccccc1`, the t1/2 is less than 3 min in series [4] and 20 min in series [5]. The inhibition result in series [6] is “Dose-dependent effect”. Moreover, the IC50 in series [2] stood at 370 nM; in series [7], 45800 nM; in series [1], 1500 nM.
In the case of `CCCCCC[C@@H]1C(=O)O[C@H]1C(=O)NCCC[C@H](NC(=O)[C@H](C)NC(=O)OCc1ccccc1)C(=O)OCc1ccccc1`, the IC50 in series [2] is 700 nM; in series [1], 4350 nM; in series [3], 160 to 4000 nM.
In series [1], `CCCCCC[C@@]1(C)C(=O)O[C@@H]1C(=O)NCCCC[C@H](NC(=O)[C@H](C)NC(=O)OCc1ccccc1)C(=O)OCc1ccccc1` registered an IC50 of 3110 nM.
On to `CCCCCC[C@@H]1C(=O)O[C@H]1C(=O)NCCCC[C@@H]1NC(=O)N([C@@H](C)C(=O)OCc2ccccc2)C1=O`, for which the IC50 was determined as 510 nM in series [2] and 5550 nM in series [1].
`CCCCCC[C@@H]1C(=O)O[C@H]1C(=O)NCCCC[C@H](NC(=O)[C@H](C)NC(=O)c1ccc(Br)cc1)C(=O)OCc1ccccc1` gave an IC50 in series [1] of 4810 nM.
For `CCCCCC[C@H]1C(=O)O[C@@H]1C(=O)NCCCC[C@H](NC(=O)OCc1ccccc1)C(=O)N[C@@H](C)C(=O)OCc1ccccc1`, the IC50 in series [2] was determined as 2710 nM; in series [1] it was 12600 nM.
